Reference: ChEMBL document CHEMBL3228037, “Syntheses and antiinflammatory actions of 4,5,6,7-tetrahydroindazole-5-carboxylic acids” (J Med Chem, 1979)

Tests used:
[1] = test system: Rattus norvegicus; assay: Antiinflammatory activity in rat assessed as inhibition of carrageenan-induced paw edema at 25 mg/kg, po preincubated for 1 hr followed by carrageenan challenge relative to control; format: functional
Method in brief: (§1)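 Winter carrageenan edema screen in rats. Compound was given orally as a suspension in 0.5% CMC at 100 and/or 25 mg/kg. One hour later, 1% carrageenan solution was injected into the hind paw.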

[2] = test system: Rattus norvegicus; assay: Antiinflammatory activity in rat assessed as inhibition of carrageenan-induced paw edema at 100 mg/kg, po preincubated for 1 hr followed by carrageenan challenge relative to control; format: functional; method in brief: as §1
[3] = test system: Rattus norvegicus; assay: Antiarthritic activity in po dosed rat assessed as reduction of adjuvant-induced foot volume administered as qd for 14 days starting on day 14 after adjuvant inoculation measured on day 28; format: functional
Method in brief: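 Rats with established adjuvant arthritis (Newbould method) were dosed orally once daily for 14 days, starting on day 14 after adjuvant inoculation. Foot swelling was measured as volume. ED50 was estimated from the dose-response curve.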

[4] = test system: Mus musculus; assay: Analgesic activity in po dosed mouse assessed as inhibition of acetic acid-induced writhing; format: functional
Method in brief: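 Acetic acid writhing test after Koster, using 10 male mice per dose.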

[5] = test system: Rattus norvegicus; assay: Antiinflammatory activity in rat assessed as inhibition of carrageenan-induced paw edema at 2.5 mg/kg, po preincubated for 1 hr followed by carrageenan challenge relative to control; format: functional
Method in brief: (§2)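 Winter carrageenan paw edema in rats. Oral dosing as a suspension in 0.5% CMC was followed 1 h later by 1% carrageenan injected into the hind paw. Several doses were tested, and ED50 was read from the dose-response curve.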

[6] = test system: Rattus norvegicus; assay: Ulcerogenic activity in po dosed rat assessed as induction of lesions in gastric mucosa measured after 24 hrs; format: toxicity, organism-based; conditions: in vivo
Method in brief: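 Compounds were suspended in 0.2% carboxymethylcellulose and given orally to seven male rats per dose, at five or more doses; controls got vehicle alone. Rats were killed 24 h later, and gastric lesions (hemorrhage, erosion, ulcer) were counted blind. MUD, the dose giving two lesions, was calculated graphically.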

[7] = test system: Rattus norvegicus; assay: Antiinflammatory activity in rat assessed as inhibition of carrageenan-induced paw edema at 10 mg/kg, po preincubated for 1 hr followed by carrageenan challenge relative to control; format: functional; method in brief: as §2
[8] = test system: Rattus norvegicus; assay: Antiinflammatory activity in po dosed rat assessed as inhibition of carrageenan-induced paw edema preincubated for 1 hr followed by carrageenan challenge relative to control; format: functional; method in brief: as §2
[9] = test system: Rattus norvegicus; assay: Antiinflammatory activity in rat assessed as inhibition of carrageenan-induced paw edema at 3 mg/kg, po preincubated for 1 hr followed by carrageenan challenge relative to control; format: functional; method in brief: as §2
[10] = test system: Rattus norvegicus; assay: Antiinflammatory activity in rat assessed as inhibition of carrageenan-induced paw edema at 50 mg/kg, po preincubated for 1 hr followed by carrageenan challenge relative to control; format: functional; method in brief: as §2

SMILES: O=C(O)C1CCc2nn(-c3cccc4ccccc34)cc2C1 (centres undefined)
- inhibition in vivo at 25 mg/kg [1]: 0%

SMILES: O=C(O)C1CCc2nn(-c3cccc(C(F)(F)F)c3)cc2C1 (centres undefined)
- inhibition in vivo at 100 mg/kg [2]: 14.8%

SMILES: O=C(O)c1nn(-c2cccc(C(F)(F)F)c2)c2c1CC(C(=O)O)CC2 (centres undefined)
- inhibition in vivo at 100 mg/kg [2]: 0%

SMILES: Cc1ccc(-n2cc3c(n2)CCC(C(=O)O)C3)cc1 (centres undefined)
- inhibition in vivo at 100 mg/kg [2]: 10.8%

SMILES: O=C(O)C1CCc2c(cnn2Cc2ccccc2)C1 (centres undefined)
- inhibition in vivo at 25 mg/kg [1]: 15.9%

SMILES: O=C(O)C1CCc2c(cnn2-c2ccccc2)C1 (centres undefined)
- ED50 [3]: 1.5 mg/kg
- ED50 [4]: 4.7 mg/kg
- inhibition in vivo at 2.5 mg/kg [5]: 40.6%
- MUD [6]: 20 mg/kg
- inhibition in vivo at 10 mg/kg [7]: 72.6%
- ED50 [8]: 3.5 mg/kg

SMILES: Cc1ccccc1-n1cc2c(n1)CCC(C(=O)O)C2 (centres undefined)
- inhibition in vivo at 100 mg/kg [2]: 38%

SMILES: O=C(O)C1CCc2c(cnn2-c2ccccn2)C1 (centres undefined)
- inhibition in vivo at 25 mg/kg [1]: 57.9%

SMILES: Cc1ccccc1-n1ncc2c1CCC(C(=O)O)C2 (centres undefined)
- inhibition in vivo at 25 mg/kg [1]: 0%

SMILES: O=C(O)C1CCc2c(cnn2-c2cccc(C(F)(F)F)c2)C1 (centres undefined)
- inhibition in vivo at 25 mg/kg [1]: 35.6%

SMILES: COc1ccc(-n2cc3c(n2)CCC(C(=O)O)C3)cc1 (centres undefined)
- inhibition in vivo at 100 mg/kg [2]: 6%

SMILES: Cc1ccc(-n2nc(C(=O)O)c3c2CCC(C(=O)O)C3)cc1 (centres undefined)
- inhibition in vivo at 100 mg/kg [2]: 0%

SMILES: O=C(O)c1nn(-c2ccc(Cl)cc2)c2c1CC(C(=O)O)CC2 (centres undefined)
- inhibition in vivo at 100 mg/kg [2]: 0%

SMILES: O=C(O)C1CCc2c(cnn2-c2ccncc2)C1 (centres undefined)
- inhibition in vivo at 25 mg/kg [1]: 13.4%

SMILES: O=C(O)C1CCc2c(cnn2-c2ccc(Cl)cc2)C1 (centres undefined)
- ED50 [3]: 6.4 mg/kg
- ED50 [4]: 7 mg/kg
- MUD [6]: 70 mg/kg
- inhibition in vivo at 10 mg/kg [7]: 39.4%
- inhibition in vivo at 25 mg/kg [1]: 39.4%
- ED50 [8]: 17 mg/kg

SMILES: O=C(O)C1CCc2c(cnn2-c2cccc3ccccc23)C1 (centres undefined)
- inhibition in vivo at 25 mg/kg [1]: 13.1%

SMILES: O=C(O)C1CCc2nn(-c3ccccc3)cc2C1 (centres undefined)
- inhibition in vivo at 100 mg/kg [2]: 36.4%

SMILES: O=C(O)c1ccccc1Nc1cccc(C(F)(F)F)c1 [FLUFENAMIC ACID]
- ED50 [3]: 5.1 mg/kg
- ED50 [4]: 160 mg/kg
- MUD [6]: 50 mg/kg
- ED50 [8]: 20 mg/kg

SMILES: COc1ccc2c(c1)c(CC(=O)O)c(C)n2C(=O)c1ccc(Cl)cc1 [INDOMETHACIN]
- ED50 [3]: 0.3 mg/kg
- ED50 [4]: 6.3 mg/kg
- MUD [6]: 5.6 mg/kg
- inhibition in vivo at 3 mg/kg [9]: 35.5%
- ED50 [8]: 3.8 mg/kg

SMILES: O=C(O)C1CCc2nn(-c3ccccn3)cc2C1 (centres undefined)
- inhibition in vivo at 100 mg/kg [2]: 11.5%

SMILES: O=C(O)c1nn(-c2ccccc2)c2c1CC(C(=O)O)CC2 (centres undefined)
- inhibition in vivo at 100 mg/kg [2]: 0%

SMILES: O=C(O)C1CCc2c(cnn2-c2ccc(O)cc2)C1 (centres undefined)
- inhibition in vivo at 100 mg/kg [2]: 14.7%

SMILES: O=C(O)C1CCc2nn(-c3ccc(Cl)cc3)cc2C1 (centres undefined)
- inhibition in vivo at 100 mg/kg [2]: 17.9%

SMILES: CCCCC1C(=O)N(c2ccccc2)N(c2ccccc2)C1=O [PHENYLBUTAZONE]
- ED50 [3]: 12 mg/kg
- ED50 [4]: 810 mg/kg
- MUD [6]: 90 mg/kg
- inhibition in vivo at 50 mg/kg [10]: 43.4%
- ED50 [8]: 78 mg/kg

SMILES: O=C(O)C1CCc2c(cnn2-c2cccc(F)c2)C1 (centres undefined)
- inhibition in vivo at 25 mg/kg [1]: 38.2%

SMILES: COc1ccc(-n2ncc3c2CCC(C(=O)O)C3)cc1 (centres undefined)
- inhibition in vivo at 25 mg/kg [1]: 9.8%

SMILES: O=C(O)C1CCc2nn(Cc3ccccc3)cc2C1 (centres undefined)
- inhibition in vivo at 100 mg/kg [2]: 3.7%

SMILES: Cc1ccc(-n2ncc3c2CCC(C(=O)O)C3)cc1 (centres undefined)
- inhibition in vivo at 25 mg/kg [1]: 38.7%
